Measured values from ChEMBL document CHEMBL1949640, “Discovery of substituted biphenyl oxazolidinone inhibitors of cholesteryl ester transfer protein” (ACS Med Chem Lett, 2011).
Each block holds one molecule with its values, some of them ahead of it.

Tests used:
[1] = target: T1, Cholesteryl ester transfer protein (Homo sapiens, UniProt P11597); assay: Inhibition of CETP-mediated BODIPY-labeled cholesteryl ester transfer after 45 mins by FRET analysis
T1 sequence (P11597 whole entry): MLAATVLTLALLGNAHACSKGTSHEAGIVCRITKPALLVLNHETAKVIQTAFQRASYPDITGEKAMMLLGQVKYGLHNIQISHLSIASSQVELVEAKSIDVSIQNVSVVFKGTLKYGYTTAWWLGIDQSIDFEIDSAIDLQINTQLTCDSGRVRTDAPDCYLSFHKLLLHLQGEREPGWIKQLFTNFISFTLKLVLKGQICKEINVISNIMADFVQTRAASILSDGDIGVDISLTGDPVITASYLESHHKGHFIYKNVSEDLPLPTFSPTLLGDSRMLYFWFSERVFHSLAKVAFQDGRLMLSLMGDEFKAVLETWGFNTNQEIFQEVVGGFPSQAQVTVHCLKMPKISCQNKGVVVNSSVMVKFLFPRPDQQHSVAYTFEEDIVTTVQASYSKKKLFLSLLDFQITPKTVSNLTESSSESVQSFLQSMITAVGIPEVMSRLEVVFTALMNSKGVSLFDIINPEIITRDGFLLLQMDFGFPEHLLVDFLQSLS
In short: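 Fluorescence transfer assay of cholesteryl ester transfer by CETP. IC50 taken from 10-point titrations, reported as the average of three or more titrations, the average of two, or a single titration.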

Mus musculus = organism: Mus musculus; assay: (§1) Clearance in mouse; type: ADME, organism-based; details: in vivo
[2] = Oral bioavailability in mouse; type: ADME, organism-based; details: in vivo
[3] = Volume of distribution in mouse; type: ADME, organism-based; details: in vivo
[4] = as §1; type: ADME, organism-based; details: in vivo
[5] = target: T2, Cholesteryl ester transfer protein (Homo sapiens) (UniProt P11597); assay: Inhibition of CETP-mediated BODIPY-labeled cholesteryl ester transfer at 100 uM after 45 mins by FRET analysis
T2 sequence (whole entry): T1 sequence (P11597 whole entry)

- IC50 [1]: 37.2 µM
Compound: COc1ccc(C(C)C)cc1-c1ccc(C(F)(F)F)cc1CN1C[C@H](c2ccccc2)OC1=O

- IC50 [1]: 14.2 µM
Compound: COc1ccc(C(C)C)cc1-c1ccc(C(F)(F)F)cc1CN1C(=O)OCC1c1cc(C(F)(F)F)cc(C(F)(F)F)c1 (racemic)

- clearance (Mus musculus): 31.6 mL/min/kg
- bioavailability [2]: 4%
- Vd [3]: 3.4 L/kg
Compound: COc1ccc(C(C)C)cc1-c1ccc(C(F)(F)F)cc1CN1C[C@@H](c2cc(C(F)(F)F)cc(C(F)(F)F)c2)OC1=O

- clearance [4]: 12.8 mL/min/kg
- bioavailability [2]: 5%
- Vd [3]: 3.3 L/kg
Compound: COC(=O)N(Cc1cc(C(F)(F)F)cc(C(F)(F)F)c1)Cc1cc(C(F)(F)F)ccc1-c1cc(C(C)C)ccc1OC

- IC50 [1]: 0.133 µM
Compound: COc1ccc(C(C)C)cc1-c1ccc(C(F)(F)F)cc1CN1CC(c2cc(C(F)(F)F)cc(C(F)(F)F)c2)OC1=O (racemic)

- IC50 [1]: 0.293 µM
Compound: COc1ccc(C(C)C)cc1-c1ccc(C(F)(F)F)cc1CN1C[C@@H](c2ccccc2)OC1=O

- IC50 [1]: 27.3 µM
Compound: COC(=O)N(Cc1ccccc1)Cc1cc(C(F)(F)F)ccc1-c1cc(C(C)C)ccc1OC

- inhibition [5]: < 50%
Compound: COc1ccc(C(C)C)cc1-c1ccc(C(F)(F)F)cc1CN1C[C@H](c2cc(C(F)(F)F)cc(C(F)(F)F)c2)OC1=O
